High-throughput results deposited in PubChem BioAssay by The Scripps Research Institute Molecular Screening Center.
This is a sample that favours compounds with a hit; in the whole collection about 1.8% have one here.
DDE Tn6 FP inh: inhibitors of Tn6 peptide binding to human fibrin DD(E). P02675. Fibrin DD(E) TRITC-Tn6 fluorescence polarization displacement. inhibition, % at 8.3 µM. 0.21% of 370,000 active. AID 720509;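 active = inhibition above a per-campaign cutoff: mean of compounds within control limits plus 3 SD, cut at about 15% in these data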
ABHD4 inh: inhibitors of mouse ABHD4; Q8VD66; purified mABHD4, FP-Rh probe fluorescence polarization; inhibition, % at 8.92 µM; 0.54% of 370,000 active;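 active = inhibition exceeding the mean over every tested compound plus 3 SD, cut at about 30% in these data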
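assay system = mABHD4 protein | compound dosing = single nominal dose of 8.92 µM, 0.89% DMSO final | read-out basis = percent inhibition of probe binding, normalized to plate controls | schedule = Enzyme–compound pre-incubation 45 min, then probe 60 min, both 25 °C | detection = fluorescence polarization, excitation 525 nm, emission 598 nm, BODIPY TMR filters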
TCR-CD3 inh: inhibitors of human TCR-CD3 interaction; TAMRA-labeled TCR probe fluorescence, biochemical; inhibition, % at 9.4 µM; 0.37% of 360,000 active; AID 651800; in the data active = inhibition above about 19%;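 note: recombinant mutant TCR 2C K166C tagged with TAMRA read by polarization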
DDE Tn7 FP inh: DD(E)-Tn7 binding inhibition, primary FP screen; FP displacement of FITC-Tn7 peptide from fibrin DD(E); 0% = median of compound wells per plate; 0.13% of 370,000 active; inhibition, % at 8.3 µM;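 active = inhibition above the mean of compounds falling within the control limits plus 3 SD of them, cut at about 14% in these data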
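Test system: human clot-derived fibrin DD(E) complex / Quantity: 2 µM final DD(E) protein / Incubation: 10 min plus 3 h, room temperature / Measured by: fluorescence polarization / Benchmarks: high control of 10 µM Aha-Tn7 peptide / Replicates: singlicate testing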
SIAE primary: blocks human sialic acid acetylesterase. SIAE FP-Rh probe binding, fluorescence polarization. inhibition, % at 9.66 µM. 0.69% of 370,000 active. AID 1053197;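 active = inhibition above a cutoff: mean of compounds within the control limits plus 3 SD of those, cut at about 17% in these data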
HTRA1 inhibitor: blocks human HTRA1 serine peptidase. Q92743. recombinant HTRA1, FP-rhodamine activity-based probe, fluorescence polarization. inhibition, % at 5.96 µM. 0.5% of 340,000 active; in the data active = inhibition above about 36%
Target sequence (Q92743 whole entry, looked up): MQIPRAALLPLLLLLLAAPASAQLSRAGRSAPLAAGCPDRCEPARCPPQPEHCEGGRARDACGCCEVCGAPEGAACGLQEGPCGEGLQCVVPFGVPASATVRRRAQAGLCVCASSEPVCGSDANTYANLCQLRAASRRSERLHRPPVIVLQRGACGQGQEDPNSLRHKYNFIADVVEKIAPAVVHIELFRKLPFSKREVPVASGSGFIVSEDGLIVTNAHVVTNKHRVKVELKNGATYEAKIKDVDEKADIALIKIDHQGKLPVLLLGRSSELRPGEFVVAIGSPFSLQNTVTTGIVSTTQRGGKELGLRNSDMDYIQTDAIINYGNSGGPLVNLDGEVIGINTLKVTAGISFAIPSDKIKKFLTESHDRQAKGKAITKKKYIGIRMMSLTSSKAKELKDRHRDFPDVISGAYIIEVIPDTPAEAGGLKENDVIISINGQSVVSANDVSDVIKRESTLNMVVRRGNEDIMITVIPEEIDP
SIAE confirm: human SIAE inhibition, confirmation; shares compounds with SIAE primary; SIAE FP-Rh activity-based probe, fluorescence polarization; inhibition, % at 9.66 µM; 13% of 2,300 active; AID 1117263;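 active = mean inhibition of the replicates above the hit cutoff set in the primary screen, cut at about 17% in these data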;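 note: inhibitors lower polarization as more probe stays unbound to SIAE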
Each line names hits and unclear results; the compound was inactive in the other large screens (follow-up assays come after a bar, where shown).

COc1ccc2c(c1)CC=C1C2CCC2(C)C(=O)C(=NO)CC12 (stereo not drawn)	SIAE primary 19 | SIAE confirm 22
Cc1ccccc1NS(=O)(=O)c1ccc(C(=O)N2CCN(S(=O)(=O)c3ccccc3)CC2)cc1	SIAE primary 19 | SIAE confirm inactive
C[C@]1(C(=O)NCCN2CCOCC2)C=C[C@@H](Cc2ccccc2)N1C(=O)c1ccccc1	SIAE primary 21 | SIAE confirm inactive
CCOc1ccc2nc(NC(=O)Nc3ccccc3)sc2c1	none
CC[C@H](CCCc1ccc(OC)cc1)CCC(=O)N(c1ccccc1)c1ccccc1	none (no result: TCR-CD3 inh, HTRA1 inhibitor)
O=C(Cc1c[nH]c2ccccc12)Nc1ccc(Nc2cccnc2)c(-c2cc(F)cc(F)c2)c1	none (no result: HTRA1 inhibitor)
Cc1cccc2c(N=O)c(O)[nH]c12	SIAE primary 45.5 | SIAE confirm 42.5
C#CCNC(=O)C[C@H]1C[C@@]2(C(=O)OC)C(=C[C@H](C(C)(C)C)O[C@@H]2C)N(Cc2ccccc2)C1=O	none (no result: HTRA1 inhibitor)
Cc1ccc(N/C(N)=N/c2nc(C)cc(C)n2)cc1	none
COc1ccc(NC(=O)CSc2nc3c(c(=O)n2C)SCC3)cc1OC	none
CCC[C@H](/C=C/C(=O)OC(C)(C)C)Sc1ccc(OC)cc1	none (no result: TCR-CD3 inh, HTRA1 inhibitor)
O=C(NC1CCCCN(Cc2cccc(Cl)c2)C1=O)c1ccccc1 (stereo not drawn)	none (no result: TCR-CD3 inh, HTRA1 inhibitor)
COC(=O)[C@]12C[C@H](CC(=O)NCc3cccs3)C(=O)N(CCC3=CCCCC3)C1=C[C@H](COCc1ccccc1)O[C@@H]2C	none (no result: HTRA1 inhibitor)
O=S1(=O)CC2c3ccc(F)cc3CN2CN1C1CCCC1 (stereo not drawn)	none (no result: TCR-CD3 inh, HTRA1 inhibitor)
Cc1ccc(N2CC(C(=O)NCc3cccs3)CC2=O)cc1C (stereo not drawn)	none
CCOC(=O)[C@@]12CCC3=C1N(CCC3)C(=O)[C@H](CC(=O)NCc1cccs1)C2	none (no result: TCR-CD3 inh, HTRA1 inhibitor)
CCCC[C@H]1C2CC(OC(=O)Nc3ccc(Cl)cc3)C(C2)[C@H]2CCCCN21 (stereo partly drawn)	none (no result: TCR-CD3 inh, HTRA1 inhibitor)
C[C@]12CCC(=O)C=C1C=C[C@@H]1[C@@H]2CC[C@@]2(C)[C@H]1CC[C@@]21CCC(=O)O1	SIAE primary 19.3 | SIAE confirm inactive
CSCc1cc(N2CCCC2)nc(-c2ccccc2)n1	SIAE primary 19 | SIAE confirm inactive
COC(=O)c1cc2c(c3c4cc(F)ccc4n(S(=O)(=O)c4ccc(OC)cc4)c13)C(=O)N(Cc1ccccc1OC)C2	none (no result: HTRA1 inhibitor)
COc1ccc(NC(=O)N(C)C[C@H]2OCc3cnnn3CCCC(=O)N([C@H](C)CO)C[C@@H]2C)c(OC)c1	SIAE primary 21 (no result: HTRA1 inhibitor) | SIAE confirm inactive
Cc1ccc(-n2[nH]c(C)c(C=Nc3ccc4[nH]c(=O)[nH]c4c3)c2=O)cc1	SIAE primary 23 | SIAE confirm inactive
CCC(C)N(Cc1ccc(OC)cc1OC)S(=O)(=O)c1cc(Br)ccc1Br (stereo not drawn)	none (no result: HTRA1 inhibitor)
CC(=O)Nc1ccc(N2C(C(C)=O)=NN(c3ccccc3)C2c2cccs2)cc1 (stereo not drawn)	none
C=CCN=C1NC(c2ccccc2C(F)(F)F)C(C(=O)OC)=C(C)N1Cc1cccc(C(F)(F)F)c1 (stereo not drawn)	none (no result: HTRA1 inhibitor)
O=C(NCCCN1CCOCC1)c1sc2cc(Cl)ccc2c1Cl	SIAE primary 21 | SIAE confirm inactive
CCOC(=O)/C(=N\Nc1ccc(Cl)cc1)c1csc(Nc2ccccc2)n1	SIAE primary 20 | SIAE confirm inactive
CCOC(=O)N1CCN(C(=O)c2ccc3c(SCC(=O)O)c4c(nc3c2)CCCC4)CC1	none (no result: DDE Tn6 FP inh, ABHD4 inh, TCR-CD3 inh, DDE Tn7 FP inh, SIAE primary)
O=S(=O)(NC1CCCc2ccccc21)c1cnc[nH]1 (stereo not drawn)	SIAE primary 26 | SIAE confirm inactive
Clc1ccc(Nc2nc(C3CC3)cs2)cc1	SIAE primary 20 | SIAE confirm inactive
COc1ccc(C2=CC(=O)OC3(CCCCC3)O2)cc1	SIAE primary 18.6 | SIAE confirm inactive
CC(=O)N1CCC(=NNC(=O)CSc2cc(C)c(Br)cc2C)CC1	none
C/C(=C\C(=O)c1ccccc1)Nc1ccc(N2CCOCC2)cc1	SIAE primary 18 | SIAE confirm inactive
Nc1cccc2c3c(oc12)CCCC3	SIAE primary 18.2 | SIAE confirm inactive
C=CCN=C1NC(c2ccccc2C(F)(F)F)C(C(=O)OC)=C(C)N1Cc1ccc(C(F)(F)F)cc1 (stereo not drawn)	none (no result: HTRA1 inhibitor)
C/C(=N\Nc1nc2ccccc2[nH]1)c1cc2ccccc2o1	SIAE primary 24 | SIAE confirm inactive
CC(=O)Nc1ccc(C(=O)CN2C(=O)NC3(CCOc4ccccc43)C2=O)c(F)c1 (stereo not drawn)	SIAE primary 19 | SIAE confirm inactive
COc1cccc(CNc2ncnc3cc(OC)c(OC)cc23)c1	none
O=C(Nc1ccc(Nc2ccccc2)cc1)Nc1ccccc1Cl	SIAE primary 24 | SIAE confirm inactive
O=C(O)C1CC=CCC1C(=O)N1CCN(c2nc(-c3ccccc3)c3ccccc3n2)CC1 (stereo not drawn)	none
Cn1cnc(S(=O)(=O)Nc2ccccc2C(=O)NCC2CC2)c1	SIAE primary 17 | SIAE confirm inactive
Cc1ccc(Nc2nc(-c3c(C)nc4ncccn34)cs2)cc1	none
COc1ccccc1C(=O)N/C(=C\c1cn(C)c2ccccc12)C(=O)N1CCOCC1	SIAE primary 21 | SIAE confirm inactive
COc1ccc(N=Nc2c(N)n[nH]c2N)cc1	SIAE primary 22 | SIAE confirm inactive
COCCN(CC(=O)Nc1cccc(C)c1C)C(=O)c1oc2c(Cl)cccc2c1C	SIAE primary 28.4 | SIAE confirm inactive
CCOCCCNC(=O)CN1C(=O)CSc2ccc(S(=O)(=O)N3CCOCC3)cc21	none
OCCN1CN(c2ccccc2)C(=S)N(c2ccccc2)C1	none (no result: HTRA1 inhibitor)
COc1ccc(NC(=S)Nc2nc(CC(=O)Nc3ccccc3OC)cs2)cc1	SIAE primary 21 | SIAE confirm inactive
CCCCc1c(-c2ccccc2OC)ncn1Cc1ccccc1C	none (no result: HTRA1 inhibitor)
Clc1ncc(CN2CCN(Cc3ccccc3)CC2)s1	SIAE primary 28 | SIAE confirm inactive
COc1ccc(/C=N/NC(=S)NCCc2ccccc2)cc1	none
O[C@H](COc1ccc(OC(F)(F)F)cc1)CN1CCC(C(O)(c2ccccc2)c2ccccc2)CC1	none (no result: TCR-CD3 inh, HTRA1 inhibitor)
COC(=O)[C@]12C[C@H](CC(=O)NCCc3ccccc3OC)C(=O)N(CCC3=CCCCC3)C1=C[C@H](COCc1ccccc1)O[C@@H]2C	none (no result: HTRA1 inhibitor)
Cc1cc(C(=O)Nc2ccc(Nc3ccccc3)cc2)ccc1[N+](=O)[O-]	SIAE primary 19 | SIAE confirm 19
COc1cc(OC)c(OC)cc1CNC(=O)CCN1C(=O)c2cccc([N+](=O)[O-])c2C1=O	SIAE primary 19 | SIAE confirm inactive
N#Cc1ccc(N=c2ssnc2Cl)cc1	SIAE primary 22.4 | SIAE confirm 17.1
